Measured values from ChEMBL document CHEMBL2321684, “Novel hybrids of optically active ring-opened 3-n-butylphthalide derivative and isosorbide as potential anti-ischemic stroke agents” (J Med Chem, 2013).
Converted amounts (≈) assume the structure as drawn. The source made the active and inactive calls. The calls are words filed in the database; no cut-off is given here.

What was measured:
[1] = tested on: Rattus norvegicus; test: Antiischemic activity in Sprague-Dawley rat assessed as reduction in middle cerebral artery occlusion-induced inflammatory infiltrates in brain at 80 mg/kg administered via gavage for 7 days prior to middle cerebral artery occlusion-challenge measured after 24 hrs by microscopic analysis; type: functional, organism-based; parameters: dose 80 mg/kg
Procedure, shortened: (§1)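 Male SD rats (280−320 g), n = 12 per group, dosed by gavage daily for 7 days in 0.5% CMC-Na vehicle. Sham animals received vehicle only. Two hours after the last dose, rats were anesthetized with chloral hydrate (300 mg/kg ip) and given MCAO for 2 h, then reperfused. Body temperature was held at 37 °C. All endpoints were read at 24 h post reperfusion.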

[2] = tested on: Rattus norvegicus; test: Antiischemic activity in Sprague-Dawley rat assessed as reduction in middle cerebral artery occlusion-induced abnormal changes in brain at 80 mg/kg administered via gavage for 7 days prior to middle cerebral artery occlusion-challenge measured after 24 hrs by microscopic analysis; type: functional, organism-based; parameters: dose 80 mg/kg; procedure, shortened: as §1
[3] = tested on: Rattus norvegicus; test: (§2) Antiischemic activity in Sprague-Dawley rat assessed as reduction in middle cerebral artery occlusion-induced water content in brain at 340 mg/kg administered via gavage for 7 days prior to middle cerebral artery occlusion-challenge measured after 24 hrs relative to control; type: functional, organism-based; parameters: dose 340 mg/kg; procedure, shortened: as §1
[4] = tested on: Rattus norvegicus; test: as §2, with “infarct size” for “water content”, “hrs by triphenyltetrazolium chloride assay” for “hrs”; type: functional, organism-based; parameters: dose 340 mg/kg; procedure, shortened: as §1
[5] = tested on: Rattus norvegicus; test: Antiischemic activity in Sprague-Dawley rat assessed as reduction in middle cerebral artery occlusion-induced neurological deficit scores at 340 mg/kg administered via gavage for 7 days prior to middle cerebral artery occlusion-challenge measured after 24 hrs relative to control; type: functional, organism-based; parameters: dose 340 mg/kg; procedure, shortened: as §1
[6] = tested on: Rattus norvegicus; test: as §2, with “infarct size” for “water content”, “80” for “340”, “hrs by triphenyltetrazolium chloride assay” for “hrs”; type: functional, organism-based; parameters: dose 80 mg/kg; procedure, shortened: as §1
[7] = Plasma concentration in ICR mouse at 680 mg/kg, po after 4 hrs by HPLC analysis; type: ADME, organism-based; parameters: dose 680 mg/kg, route oral
Procedure, shortened: (§3)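 Male ICR mice (30−35 g), n = 6 per time point, were given a single 680 mg/kg gavage dose and sacrificed at 0.5, 1, 2, 4 and 8 h. Brains were rinsed, weighed and homogenized in 3 volumes of saline. Plasma and homogenate were precipitated with 3 volumes of acetonitrile.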

[8] = Plasma concentration in ICR mouse at 680 mg/kg, po after 8 hrs by HPLC analysis; type: ADME, organism-based; parameters: dose 680 mg/kg, route oral; procedure, shortened: as §3
[9] = Plasma concentration in ICR mouse at 680 mg/kg, po after 2 hrs by HPLC analysis; type: ADME, organism-based; parameters: dose 680 mg/kg, route oral; procedure, shortened: as §3
[10] = Biodistribution in ICR mouse brain at 680 mg/kg, po after 8 hrs by HPLC analysis; type: ADME, organism-based; parameters: dose 680 mg/kg, route oral; conditions: read-out: Drug uptake; procedure, shortened: as §3
[11] = Biodistribution in ICR mouse brain at 680 mg/kg, po after 2 hrs by HPLC analysis; type: ADME, organism-based; parameters: dose 680 mg/kg, route oral; conditions: read-out: Drug uptake; procedure, shortened: as §3
[12] = Biodistribution in ICR mouse brain at 680 mg/kg, po after 0.5 hrs by HPLC analysis; type: ADME, organism-based; parameters: dose 680 mg/kg, route oral; conditions: read-out: Drug uptake; procedure, shortened: as §3
[13] = Biodistribution in ICR mouse brain at 680 mg/kg, po after 1 hr by HPLC analysis; type: ADME, organism-based; parameters: dose 680 mg/kg, route oral; conditions: read-out: Drug uptake; procedure, shortened: as §3
[14] = Aqueous solubility of the compound after 5 hrs by UV-spectrophotometric analysis; type: physicochemical; conditions: water
[15] = tested on: Rattus norvegicus; test: Antithrombotic activity in Sprague-Dawley rat assessed as reduction in arteriovenous shunt-induced dry thrombus weight at 340 mg/kg, administered via gavage for 7 days prior to arteriovenous shunt-challenge measured up to 15 mins relative to control; type: functional, organism-based; parameters: dose 340 mg/kg
Procedure, shortened: (§4)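 Male SD rats (250−280 g), n = 12 per group, dosed by gavage daily for 7 days in 0.5% CMC-Na. Two hours after the last dose, rats were anesthetized with chloral hydrate (300 mg/kg ip). A saline-filled 14 cm polyethylene catheter holding a 6 cm silk thread linked the left jugular vein and right carotid artery for 15 min. The thrombus was then weighed wet and dry. Results are mean ± SD, analysed by ANOVA/Tukey.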

[16] = tested on: Rattus norvegicus; test: Antithrombotic activity in Sprague-Dawley rat assessed as reduction in arteriovenous shunt-induced dry thrombus weight at 80 mg/kg, administered via gavage for 7 days prior to arteriovenous shunt-challenge measured up to 15 mins relative to control; type: functional, organism-based; parameters: dose 80 mg/kg; procedure, shortened: as §4
[17] = tested on: Rattus norvegicus; test: Antithrombotic activity in Sprague-Dawley rat assessed as reduction in arteriovenous shunt-induced wet thrombus weight at 340 mg/kg, administered via gavage for 7 days prior to arteriovenous shunt-challenge measured up to 15 mins relative to control; type: functional, organism-based; parameters: dose 340 mg/kg; procedure, shortened: as §4
[18] = tested on: Mus musculus; test: Antithrombotic activity in Swiss ICR mouse assessed as inhibition of collagen/adrenaline-induced acute systemic vascular thromboembolism at 160 mg/kg, po administered for 7 days prior to collagen/adrenaline-challenge measured up to 15 mins relative to control; type: functional, organism-based; parameters: dose 160 mg/kg
Procedure, shortened: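 Male Swiss ICR mice (30−35 g), n = 15 per group, dosed by gavage daily for 7 days in DMSO vehicle. Two hours after the last dose, mice received collagen (0.21 mg/kg) plus adrenaline (44.5 μg/kg) iv. Survival was monitored for 15 min and reported as % surviving.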

[19] = Stability in artificial intestinal juice assessed as compound remaining at pH 6.8 after 4 hr by HPLC analysis; type: physicochemical; conditions: simulated gi fluid, pH 6.8, 4 h
[20] = Stability in artificial intestinal juice assessed as compound remaining at pH 6.8 after 8 hr by HPLC analysis; type: physicochemical; conditions: simulated gi fluid, pH 6.8, 8 h
[21] = Stability in artificial intestinal juice assessed as compound remaining at pH 6.8 after 1 hr by HPLC analysis; type: physicochemical; conditions: simulated gi fluid, pH 6.8, 1 h
[22] = Stability in artificial intestinal juice assessed as compound remaining at pH 6.8 after 2 hr by HPLC analysis; type: physicochemical; conditions: simulated gi fluid, pH 6.8, 2 h
[23] = Stability in artificial gastric juice assessed as compound remaining at pH 1.5 after 4 hr by HPLC analysis; type: physicochemical; conditions: simulated gi fluid, pH 1.5, 4 h
[24] = Stability in artificial gastric juice assessed as compound remaining at pH 1.5 after 8 hr by HPLC analysis; type: physicochemical; conditions: simulated gi fluid, pH 1.5, 8 h
[25] = Stability in artificial gastric juice assessed as compound remaining at pH 1.5 after 1 hr by HPLC analysis; type: physicochemical; conditions: simulated gi fluid, pH 1.5, 1 h
[26] = Stability in artificial gastric juice assessed as compound remaining at pH 1.5 after 2 hr by HPLC analysis; type: physicochemical; conditions: simulated gi fluid, pH 1.5, 2 h
[27] = Antiplatelet aggregation activity in rabbit platelets assessed as inhibition of arachidonic acid-induced platelet aggregation incubated for 5 mins prior to arachidonic acid-challenge measured within 5 mins by Born's turbidimetric analysis; type: functional, cell-based; conditions: Oryctolagus cuniculus
Procedure, shortened: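 Rabbit citrated PRP was adjusted to 400−450 × 10⁹ platelets/L and preincubated for 5 min at 37 °C with vehicle DMSO or compound at 0.1−1.6 mM (at least five concentrations). Aggregation was induced with arachidonic acid (0.33 mM, per the methods text). Maximum aggregation rate was recorded over 5 min by Born's turbidimetry, and IC₅₀ was derived from inhibition versus vehicle (mean ± SD).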

[28] = Antiplatelet aggregation activity in rabbit platelets assessed as inhibition of ADP-induced platelet aggregation incubated for 5 mins prior to ADP-challenge measured within 5 mins by Born's turbidimetric analysis; type: functional, cell-based; conditions: Oryctolagus cuniculus

concentration at 4 h [7]: 126 ng/mL | concentration at 8 h [8]: 69.7 ng/mL | concentration at 2 h [9]: 186 ng/mL | concentration at 8 h [10]: 16.7 ng/mL | concentration at 2 h [11]: 174 ng/mL | concentration at 0.5 h [12]: 408 ng/mL | concentration at 1 h [13]: 260 ng/mL | solubility at 5 h [14]: 11.2 mg/mL (≈ 13.9 mM) | Stability [19]: 4.89 µM | Stability [20]: 4.92 µM | Stability [21]: 4.86 µM | Stability [22]: 5.04 µM | Stability [23]: 4.79 µM | Stability [24]: 4.96 µM | Stability [25]: 4.89 µM | Stability [26]: 5 µM | IC50 [27]: 50 µM | IC50 [28]: 70 µM
Compound: CCCC[C@H](OC(=O)CN1CCN(C)CC1)c1ccccc1C(=O)O[C@H]1CO[C@H]2[C@@H]1OC[C@H]2OC(=O)c1ccccc1[C@H](CCCC)OC(=O)CN1CCN(C)CC1
Activity [1]: Active | Activity [2]: Active | Activity [3]: Active | Activity [4]: Active | Activity [5]: Active | Activity [6]: Active | Activity [15]: Active | Activity [16]: Active | Activity [17]: Active | Activity [18]: Active
